Data on 17 compounds can be found in ChEMBL document CHEMBL1153088, “Discovery of benzo[g]indol-3-carboxylates as potent inhibitors of microsomal prostaglandin E(2) synthase-1” (Bioorg Med Chem, 2009).

Calls of active or inactive are those of the source. The rule behind the calls is not given here.

Series [1] deals with T1, Prostaglandin G/H synthase 1 (Ovis aries) (UniProt P05979).
T1 sequence (whole entry): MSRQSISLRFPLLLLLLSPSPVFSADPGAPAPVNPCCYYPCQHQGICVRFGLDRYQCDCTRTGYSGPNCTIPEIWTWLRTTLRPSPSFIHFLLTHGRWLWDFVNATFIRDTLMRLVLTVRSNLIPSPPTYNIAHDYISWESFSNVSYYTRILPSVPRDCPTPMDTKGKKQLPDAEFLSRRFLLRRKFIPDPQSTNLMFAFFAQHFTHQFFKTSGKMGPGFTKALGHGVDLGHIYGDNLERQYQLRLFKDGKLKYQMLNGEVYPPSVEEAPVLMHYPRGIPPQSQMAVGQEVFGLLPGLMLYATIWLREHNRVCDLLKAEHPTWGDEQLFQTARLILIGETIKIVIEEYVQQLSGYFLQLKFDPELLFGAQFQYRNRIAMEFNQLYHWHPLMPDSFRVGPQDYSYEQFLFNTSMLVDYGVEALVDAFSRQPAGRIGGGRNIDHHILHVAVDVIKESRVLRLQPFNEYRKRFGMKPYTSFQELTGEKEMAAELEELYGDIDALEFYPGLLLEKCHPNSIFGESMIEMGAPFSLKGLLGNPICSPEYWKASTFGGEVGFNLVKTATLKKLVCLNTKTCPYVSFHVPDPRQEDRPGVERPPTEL
The series can be described thus: Inhibition of ovine COX1 assessed as residual enzyme activity at 10 uM relative to untreated control. In outline: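 Purified ovine COX-1 (50 units) in 1 ml of 100 mM Tris pH 8 containing 5 mM glutathione, 5 µM hemoglobin and 100 µM EDTA was preincubated with compound for 5 min at 4 °C and prewarmed 60 s at 37 °C. The reaction was started with 5 µM AA and run 5 min at 37 °C, and 12-HHT was analysed by HPLC.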

The test system of series [2] is A549. The series can be described thus: Toxicity in human A549 cells assessed as reduction of cell viability by MTT assay. The series is classed as cell-based. Summed up: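 A549 cells (4×10^4 per 100 µl) were plated for 16 h, then exposed to compounds at 30 µM (DMSO ≤0.3%) for 5 h. MTT was added for 4 h, formazan was solubilized in 10% SDS/20 mM HCl, and absorbance at 595 nm was read relative to vehicle-treated cells.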
Background: Tetrazolium dyes change colour on reduction, which living cells bring about.

Series [3] deals with T2, Prostaglandin E synthase (Homo sapiens, UniProt O14684).
T2 sequence (O14684 whole entry): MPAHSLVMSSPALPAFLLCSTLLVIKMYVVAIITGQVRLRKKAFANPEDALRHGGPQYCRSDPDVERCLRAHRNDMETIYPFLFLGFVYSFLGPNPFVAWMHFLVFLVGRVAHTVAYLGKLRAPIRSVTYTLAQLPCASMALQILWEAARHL
The series can be described thus: Inhibition of mPGES1 in IL1-beta induced human A549 cell microsomal membrane assessed as blockade of conversion of PGH2 to PGE2. Type of series: microsomes, Microsome. Summed up: (§1)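 Microsomes from A549 cells treated with IL-1β (1 ng/ml, 72 h) were used at 50 µg/ml in 0.1 M potassium phosphate pH 7.4 with 2.5 mM glutathione. Compound (DMSO 1% final) was preincubated 15 min at 4 °C, then PGH2 was added (20 µM final) for 1 min at 4 °C.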

Series [4] addresses T3, Prostaglandin E synthase (Homo sapiens) (UniProt O14684).
T3 sequence (whole entry): T2 sequence (O14684 whole entry)
The series can be described thus: Inhibition of mPGES1 in IL1-beta induced human A549 cell microsomal membrane at 10 uM assessed as enzyme residual activity by PGE2 formation assay relative to untreated control. The series is classed as microsomes. To be noted: Microsome. In outline:
as §1

Series [5] has as its target T2, Prostaglandin E synthase. The series can be described thus: Inhibition of mPGES1 in IL1-beta induced human A549 cells assessed as PGE2 production preincubated for 10 mins. Type of series: cell-based. In outline:
(§2)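 Intact IL-1β-induced A549 cells (4×10^6/ml PBS, 1 mM CaCl2) were preincubated with compound (DMSO ≤0.3%) for 10 min at 37 °C. They were then stimulated with 2.5 µM A23187 plus 1 µM AA and [3H]AA (18.4 kBq) for 15 min, and the reaction was stopped on ice. [3H]PGE2 was separated by RP-18 SPE/HPLC and counted by liquid scintillation.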

The target in series [6] is T3, Prostaglandin E synthase (Homo sapiens). The series can be described thus: Inhibition of mPGES1 in IL1-beta induced human A549 cells assessed as PGE2 production at 30 uM preincubated for 10 mins. Further details: scale not given: the % may be the effect or the level left. The series is classed as cell-based. Summed up: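 Intact IL-1β-induced A549 cells (4×10^6/ml PBS, 1 mM CaCl2) were preincubated with compound (DMSO ≤0.3%) for 10 min at 37 °C. [3H]PGE2 was separated by RP-18 SPE/HPLC and counted by liquid scintillation.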

The target of series [7] is T4, Prostaglandin G/H synthase 2 (Homo sapiens) (UniProt P35354).
T4 sequence (whole entry): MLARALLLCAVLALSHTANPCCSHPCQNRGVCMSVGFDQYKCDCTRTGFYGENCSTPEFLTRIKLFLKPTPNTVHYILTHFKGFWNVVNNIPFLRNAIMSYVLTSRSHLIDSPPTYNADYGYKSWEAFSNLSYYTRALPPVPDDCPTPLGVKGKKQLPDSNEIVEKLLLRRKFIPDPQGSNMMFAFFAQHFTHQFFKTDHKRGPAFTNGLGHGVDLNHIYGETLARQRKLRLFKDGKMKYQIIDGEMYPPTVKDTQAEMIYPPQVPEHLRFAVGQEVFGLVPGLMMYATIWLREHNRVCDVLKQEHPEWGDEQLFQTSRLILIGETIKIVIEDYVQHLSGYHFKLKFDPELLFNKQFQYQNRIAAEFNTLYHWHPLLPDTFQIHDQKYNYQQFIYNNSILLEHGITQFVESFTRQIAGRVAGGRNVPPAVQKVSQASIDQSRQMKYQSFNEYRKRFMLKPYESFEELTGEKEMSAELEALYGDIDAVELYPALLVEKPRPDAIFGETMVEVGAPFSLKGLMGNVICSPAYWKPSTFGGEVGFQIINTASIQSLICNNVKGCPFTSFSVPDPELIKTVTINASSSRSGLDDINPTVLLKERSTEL
The series can be described thus: Inhibition of COX2 in IL1-beta induced human A549 cells assessed as 6-keto-PGF1-alpha formation up to 30 uM preincubated for 15 mins by ELISA. The series is classed as cell-based. Summed up:
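A549 cells were induced with IL-1β (1 ng/ml, 72 h, 2% FCS). Cells at 5×10^6 per ml PBS with 1 mM CaCl2 were preincubated 15 min at 37 °C, then given 30 µM AA for 15 min at 37 °C, and the reaction was stopped on ice. Released 6-keto PGF1α was measured by monoclonal-antibody ELISA with β-galactosidase tracer read at 550 nm.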
For orientation: An ELISA detects its analyte on a solid surface through an enzyme-linked reagent.

Series [8] has as its target Prostaglandin G/H synthase 1 (Homo sapiens) (UniProt P23219). The series can be described thus: Inhibition of COX1 in platelets assessed as inhibition of 12-HHT formation at 10 uM by RP-HPLC. In outline: (§3)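 Freshly isolated human platelets (10^8/ml PBS with 1 mM CaCl2) were preincubated with compound (DMSO ≤0.3%), then stimulated with 5 µM AA for 5 min at 37 °C. 12-HHT was extracted and quantified by RP-HPLC. Mean ± SE, n=3–5.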

In series [9] the target is T3, Prostaglandin E synthase (Homo sapiens). The series can be described thus: Inhibition of mPGES1 in IL1-beta induced human A549 cells assessed as PGE2 production at 5 uM preincubated for 10 mins. Type of series: cell-based. Summed up:
as §2

Series [10] deals with Prostaglandin G/H synthase 1 (Homo sapiens) (UniProt P23219). The series can be described thus: Inhibition of COX1 in platelets assessed as inhibition of 12-HHT formation up to 30 uM uM by RP-HPLC. Summed up: as §3
Prostaglandin G/H synthase 1 (Homo sapiens), sequence (P23219 whole entry): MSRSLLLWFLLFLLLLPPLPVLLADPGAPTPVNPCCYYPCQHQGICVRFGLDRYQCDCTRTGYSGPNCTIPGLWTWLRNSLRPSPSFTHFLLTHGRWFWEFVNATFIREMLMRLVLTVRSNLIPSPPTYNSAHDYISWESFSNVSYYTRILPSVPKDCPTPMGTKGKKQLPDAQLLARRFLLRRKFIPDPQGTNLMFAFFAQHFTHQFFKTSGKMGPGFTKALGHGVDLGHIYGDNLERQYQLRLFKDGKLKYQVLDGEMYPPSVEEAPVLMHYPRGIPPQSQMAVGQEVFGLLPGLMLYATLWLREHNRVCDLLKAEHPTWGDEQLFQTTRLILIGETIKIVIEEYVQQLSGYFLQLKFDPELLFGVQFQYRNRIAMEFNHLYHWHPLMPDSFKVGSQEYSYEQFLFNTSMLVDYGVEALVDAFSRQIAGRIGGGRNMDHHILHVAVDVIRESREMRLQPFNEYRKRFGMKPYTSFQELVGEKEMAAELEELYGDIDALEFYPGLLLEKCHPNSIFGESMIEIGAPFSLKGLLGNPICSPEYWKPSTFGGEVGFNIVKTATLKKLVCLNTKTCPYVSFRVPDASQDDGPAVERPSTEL
Series [11] deals with Mus musculus. The series can be described thus: Antiinflammatory activity in CD1 mouse assessed as inhibition of carrageenan-induced paw edema at 5 mg/kg, ip administered 30 mins before carrageenan challenge relative to untreated control. The series is classed as functional. To be noted: route intraperitoneal. In outline:
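Male adult CD1 mice, n=10 per group, given the compound ip (vehicle 2% DMSO) 30 min before subplantar 1% λ-carrageenan in saline (0.05 ml). Paw volume was measured double blind by hydroplethysmometer just before injection and at 2, 4 and 6 h. Inhibition was taken at the 4 h reading versus vehicle.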
In general terms: Carrageenan injected into the paw causes an acute inflammation.

Series [12] has as its system Rattus norvegicus. The series can be described thus: Antiinflammatory activity in Wistar Han rat assessed as reduction in exudate volume at 5 mg/kg, ip administered 30 mins before carrageenan challenge. The series is classed as functional, organism-based. Further details: dose 5 mg/kg.
Series [13] relates to Rattus norvegicus. The series can be described thus: Antiinflammatory activity in Wistar Han rat assessed as reduction in inflammatory cell numbers at 5 mg/kg, ip administered 30 mins before carrageenan challenge. The series is classed as functional, organism-based. More on the design: dose 5 mg/kg.
In series [14] the target is T3, Prostaglandin E synthase (Homo sapiens). The following applies: A549, Microsome, 30 uM.
Series [15] has the same target. The following applies: A549, Microsome, 0.3 uM.
Series [16] shares this target. To be noted: A549, Microsome, 3 uM.
Series [17] shares this target. To be noted: A549, Microsome, 3 uM. This is another data set of the same source.

Regarding `CCOC(=O)c1c(Cc2cccc(OC)c2)[nH]c2c1cc(O)c1ccccc12`, in [1], the Activity was found to be 89%.

A word on the IC50: it is the concentration that inhibits the measured activity by half. One may read the inhibition as the percentage by which the read-out fell short of the control. In the case of `CCOC(=O)c1c(Nc2cccc(Cl)c2)[nH]c2c1cc(O)c1ccccc12`, the Activity entry is “Non-toxic” in series [2], 13% in [4] and 35% in series [6]. Also, the IC50 in [3] is 1600 nM; in [5] (a549) it was “Dose-dependent effect”; in series [5] (read-out: IC50), 7900 nM. The inhibition result in series [1] and in [7] was “inactive” in each case. Also, in series [8], the inhibition stood at 31%.

Regarding `CCOC(=O)c1c(Cc2cccc(Cl)c2)n(-c2ccc(-c3ccccc3)cc2)c2ccc(O)cc12`, the 50% inhibitory concentration (IC50) in [3] amounted to 3100 nM. In addition, the Activity in [4] is 25%. Besides, the inhibition entry in series [1] is “inactive”.

Take `CCOC(=O)c1c(Cc2cccc(Cl)c2)[nH]c2c1cc(O)c1cc(OC)c(OC)cc12`: the inhibition result in series [1] is “inactive”.

Consider `Cc1ccc(-c2cc(C(F)(F)F)nn2-c2ccc(S(N)(=O)=O)cc2)cc1`, for which the inhibition entry in series [9] was “Active”.

For the compound `CCOC(=O)c1c(Cc2cccc(Cl)c2)n(Cc2ccccc2)c2c1cc(O)c1ccccc12`, the inhibition entry in [4] is “inactive”. For the same compound, the Activity in series [6] amounted to 35%.

For the compound `CCOC(=O)c1c(Nc2cccc(Cl)c2)[nH]c2ccc(O)cc12`, the Activity in series [4] worked out at 83%.

Turning to `CCOC(=O)c1c(Cc2ccc(Cl)cc2)[nH]c2c1cc(O)c1ccccc12`, the half-maximal inhibitory concentration (IC50) in series [3] was 3400 nM. Besides, the Activity in [4] and in series [1] was 26% in each case.

As to `CCOC(=O)c1c(Cc2cccc(Br)c2)[nH]c2c1cc(O)c1ccccc12`, the Activity in series [1] was found to be 82%.

Turning to `CCOC(=O)c1c(Cc2ccccc2Cl)[nH]c2c1cc(O)c1ccccc12`, the results for the concentration for half-maximal inhibition (IC50) in series [3] and in [5] (read-out: IC50) were 100 nM and 20500 nM, respectively. The Activity turned out to be 14% in series [4], 89% in [1] and 35% in series [6]. For the same compound, the inhibition result in series [7] and in [10] was “inactive” in each case.

Turning to `CCOC(=O)c1c(Cc2cccc(Cl)c2)[nH]c2ccc(O)cc12`, the Activity in [4] is 55%.

Consider `CCOC(=O)c1c(Cc2cccc(Cl)c2)[nH]c2c1cc(O)c1ccc(-c3ccccc3)cc12`, for which, in series [3], the concentration for half-maximal inhibition (IC50) was 2800 nM. The Activity in series [4] is 28%; in series [1], 66%.

As a reminder, the inhibition in vivo is the relative decrease from the control value, in per cent. For `COc1ccc2c(c1)c(CC(=O)O)c(C)n2C(=O)c1ccc(Cl)cc1` [INDOMETHACIN], the inhibition in vivo at 5 mg/kg in series [11] turned out to be 57%. Moreover, the inhibition entry in series [12] and in series [13] was “Active” in each case.

For `CCOC(=O)c1c(CCc2cccc(Cl)c2)[nH]c2ccc(O)cc12`, the Activity in [4] came to 65%.

For the compound `CCOC(=O)c1c(Cc2cccc(F)c2)[nH]c2c1cc(O)c1ccccc12`, the IC50 in series [3] turned out to be 500 nM. Also, the Activity in [4] was 5%. Besides, the inhibition entry in series [1] was “inactive”.

Take `CCOC(=O)c1c(CCc2cccc(Cl)c2)[nH]c2c1cc(O)c1ccccc12`: the Activity in series [4] was determined as 57%.

In the case of `CC(C)c1ccc2c(c1)c(SC(C)(C)C)c(CC(C)(C)C(=O)O)n2Cc1ccc(Cl)cc1`, the figures for the Activity in [1] and in [6] were 42% and 37%, respectively. In series [14], this compound yielded an inhibition of 82%. In addition, the inhibition result in [15] was “inactive”. Further, the inhibition entry in series [16] and in series [17] was “Active” throughout.
